Active and inactive are the calls of the source. The calls are words filed in the database; no cut-off is given here.
Legend:
[1] = Antiplatelet activity against rabbit platelets assessed as inhibition of PAF-induced platelet aggregation at 50 ug/ml preincubated for 3 mins by turbidimetric method; format: functional, Oryctolagus cuniculus; parameters: scale not given: the % may be the effect or the level left
Method in brief: (§1)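 Washed rabbit platelets were preincubated with test sample or 0.5% DMSO vehicle for 3 min at 37 °C. Inducers were thrombin 0.1 U/mL, arachidonic acid 100 μM, collagen 10 μg/mL or PAF 2 nM. Turbidimetric read-out took platelet suspension absorbance as 0% and platelet-free Tyrode's as 100% aggregation, measured at 6 min. Results are mean ± SEM with n per entry.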

[2] = Antiplatelet activity against rabbit platelets assessed as inhibition of thrombin-induced platelet aggregation at 50 ug/ml preincubated for 3 mins by turbidimetric method; format: functional, Oryctolagus cuniculus; parameters: scale not given: the % may be the effect or the level left; method in brief: as §1
[3] = Antiplatelet activity against rabbit platelets assessed as inhibition of arachidonic acid-induced platelet aggregation at 50 ug/ml preincubated for 3 mins by turbidimetric method; format: functional, Oryctolagus cuniculus; parameters: scale not given: the % may be the effect or the level left; method in brief: as §1
[4] = Antiplatelet activity against rabbit platelets assessed as inhibition of arachidonic acid-induced platelet aggregation at 20 ug/ml preincubated for 3 mins by turbidimetric method; format: functional, Oryctolagus cuniculus; parameters: scale not given: the % may be the effect or the level left; method in brief: as §1
[5] = Antiplatelet activity against rabbit platelets assessed as inhibition of arachidonic acid-induced platelet aggregation at 10 ug/ml preincubated for 3 mins by turbidimetric method; format: functional, Oryctolagus cuniculus; parameters: scale not given: the % may be the effect or the level left; method in brief: as §1
[6] = (§2) Antiplatelet activity against rabbit platelets assessed as inhibition of collagen-induced platelet aggregation at 50 ug/ml preincubated for 3 mins by turbidimetric method; format: functional, Oryctolagus cuniculus; parameters: scale not given: the % may be the effect or the level left; method in brief: as §1
[7] = Antiplatelet activity against rabbit platelets assessed as inhibition of PAF-induced platelet aggregation at 100 ug/ml preincubated for 3 mins by turbidimetric method; format: functional, Oryctolagus cuniculus; parameters: scale not given: the % may be the effect or the level left; method in brief: as §1
[8] = Antiplatelet activity against rabbit platelets assessed as inhibition of PAF-induced platelet aggregation at 20 ug/ml preincubated for 3 mins by turbidimetric method; format: functional, Oryctolagus cuniculus; parameters: scale not given: the % may be the effect or the level left; method in brief: as §1
[9] = Antiplatelet activity against rabbit platelets assessed as inhibition of PAF-induced platelet aggregation at 10 ug/ml preincubated for 3 mins by turbidimetric method; format: functional, Oryctolagus cuniculus; parameters: scale not given: the % may be the effect or the level left; method in brief: as §1
[10] = system: Aorta; assay: Vasorelaxation activity in rat aorta assessed as inhibition of K+-induced contraction at 50 ug/ml preincubated for 15 mins relative to control; format: functional; parameters: scale not given: the % may be the effect or the level left
Method in brief: (§3)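 Rat aorta was preincubated with test sample or 0.1% DMSO vehicle at 37 °C for 15 min. Contraction was then evoked with high K+ (80 mM) or norepinephrine (3 μM). Response is expressed as percent of control contraction, mean ± SEM, n = 3.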

[11] = system: Aorta; assay: Vasorelaxation activity in rat aorta assessed as inhibition of K+-induced contraction at 15 ug/ml preincubated for 15 mins relative to control; format: functional; parameters: scale not given: the % may be the effect or the level left; method in brief: as §3
[12] = system: Aorta; assay: Vasorelaxation activity in rat aorta assessed as inhibition of norepinephrine-induced phasic contraction at 50 ug/ml preincubated for 15 mins relative to control; format: functional; parameters: scale not given: the % may be the effect or the level left; method in brief: as §3
[13] = system: Aorta; assay: Vasorelaxation activity in rat aorta assessed as inhibition of norepinephrine-induced tonic contraction at 50 ug/ml preincubated for 15 mins relative to control; format: functional; parameters: scale not given: the % may be the effect or the level left; method in brief: as §3
[14] = Antiplatelet activity against rabbit platelets assessed as inhibition of thrombin-induced platelet aggregation at 100 ug/ml preincubated for 3 mins by turbidimetric method; format: functional, Oryctolagus cuniculus; parameters: scale not given: the % may be the effect or the level left; method in brief: as §1
[15] = Antiplatelet activity against rabbit platelets assessed as inhibition of thrombin-induced platelet aggregation at 20 ug/ml preincubated for 3 mins by turbidimetric method; format: functional, Oryctolagus cuniculus; parameters: scale not given: the % may be the effect or the level left; method in brief: as §1
[16] = Antiplatelet activity against rabbit platelets assessed as inhibition of thrombin-induced platelet aggregation at 10 ug/ml preincubated for 3 mins by turbidimetric method; format: functional, Oryctolagus cuniculus; parameters: scale not given: the % may be the effect or the level left; method in brief: as §1
[17] = Antiplatelet activity against rabbit platelets assessed as inhibition of arachidonic acid-induced platelet aggregation at 100 ug/ml preincubated for 3 mins by turbidimetric method; format: functional, Oryctolagus cuniculus; parameters: scale not given: the % may be the effect or the level left; method in brief: as §1
[18] = (§4) Antiplatelet activity against rabbit platelets assessed as inhibition of collagen-induced platelet aggregation at 100 ug/ml preincubated for 3 mins by turbidimetric method; format: functional, Oryctolagus cuniculus; parameters: scale not given: the % may be the effect or the level left; method in brief: as §1
[19] = Antiplatelet activity against rabbit platelets assessed as inhibition of collagen-induced platelet aggregation at 20 ug/ml preincubated for 3 mins by turbidimetric method; format: functional, Oryctolagus cuniculus; parameters: scale not given: the % may be the effect or the level left; method in brief: as §1
[20] = Antiplatelet activity against rabbit platelets assessed as inhibition of collagen-induced platelet aggregation at 10 ug/ml preincubated for 3 mins by turbidimetric method; format: functional, Oryctolagus cuniculus; parameters: scale not given: the % may be the effect or the level left; method in brief: as §1
[21] = system: Aorta; assay: Vasorelaxation activity in rat aorta assessed as inhibition of K+-induced contraction at 1 ug/ml preincubated for 15 mins relative to control; format: functional; parameters: scale not given: the % may be the effect or the level left
Method in brief: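 Rat aorta preincubated with sample or DMSO (0.1%, control) at 37 °C for 15 min. Contraction then induced by high potassium (K+, 80 mM). Response expressed as percentage of control contraction, given as means ± S.E.M. (n = 3).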

[22] = system: Aorta; assay: Vasorelaxation activity in rat aorta assessed as inhibition of K+-induced contraction at 100 ug/ml preincubated for 15 mins relative to control; format: functional; parameters: scale not given: the % may be the effect or the level left; method in brief: as §3
[23] = system: Aorta; assay: Vasorelaxation activity in rat aorta assessed as inhibition of norepinephrine-induced phasic contraction at 100 ug/ml preincubated for 15 mins relative to control; format: functional; parameters: scale not given: the % may be the effect or the level left; method in brief: as §3
[24] = system: Aorta; assay: Vasorelaxation activity in rat aorta assessed as inhibition of norepinephrine-induced tonic contraction at 100 ug/ml preincubated for 15 mins relative to control; format: functional; parameters: scale not given: the % may be the effect or the level left; method in brief: as §3
[25] = system: Platelet; assay: as §4; format: functional; conditions: Oryctolagus cuniculus; method in brief: as §1
[26] = system: Platelet; assay: as §2; format: functional; conditions: Oryctolagus cuniculus; method in brief: as §1

CC(=O)Oc1ccccc1C(=O)O [ASPIRIN]
Activity [1]: 90.1%
Activity [2]: 92.1%
Activity [3]: 0%
Activity [4]: 42.7%
Activity [5]: 90.2%
Activity [6]: 87.1%

CCC(=O)CC/C=C\CC/C=C/C=C/C(=O)NCC(C)C [LANYUAMIDE II]
Activity [7]: 0%
Activity [1]: 0%
Activity [8]: 70.5%
Activity [9]: 77.8%
Activity [10]: 36.1%
Activity [11]: 72.5%
Activity [12]: 83.8%
Activity [13]: 78.5%
Activity [14]: 0%
Activity [2]: 35.9%
Activity [15]: 75.2%
Activity [16]: 77.6%
Activity [17]: 0%
Activity [4]: 0%
Activity [5]: 44.2%
Activity [18]: 0%
Activity [19]: 0%
Activity [20]: 10.5%

COC(=O)C1=C(C)NC(C)=C(C(=O)OC)C1c1ccccc1[N+](=O)[O-] [NIFEDIPINE]
Activity [21]: 0%

COc1ccc(-c2oc3c(OC)c(OC)cc(O)c3c(=O)c2O)cc1 [TAMBULIN]
Activity [7]: 78.6%
Activity [22]: 104.7%
Activity [23]: 100.2%
Activity [24]: 98.6%
Activity [14]: 81.1%
Activity [17]: 73.3%
Activity [18]: 64.9%

CCCCCCCCCCCC(C)=O [2-TRIDECANONE]
Activity [4]: 63.5%
Activity [25]: inactive
Activity [26]: inactive

Source: ChEMBL document CHEMBL1158680, “Chemical constituents and biological activities of the fruit of Zanthoxylum integrifoliolum” (1999)
